Compound activity: PubChem BioAssay, several laboratories
Yeast life ext: extends the lifespan of yeast; S. cerevisiae growth with nicotinamide, OD615; deaD strain in restrictive glucose medium; inhibition of the nicotinamide effect, % at 10 µM; 130,000 tested, 0.68% active;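 active = inhibition above a set limit, placed 3 SD over the median of all compounds, cut at about 26% in these data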;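 note: 0% = nicotinamide-treated wells and 100% = cells grown without nicotinamide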
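Assay system: DeaD-strain S. cerevisiae. Medium: CSMM-D glucose medium, restrictive. Reagent: nicotinamide, 1.5 mM, co-present with compound. Compound: 10 µM single point, 0.25% DMSO. Schedule: culture preincubation 4 h, compound exposure 48 h, both 30 °C. Detection: absorbance at 615 nm.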
PTEN del growth: growth suppressors of cells with PTEN tumor suppressor deletion; viability, % at 10 µM; HCT116 PTEN-null viability, CellTiter-Glo, 60 h; stronger effect = lower value; AID 827; 140,000 tested, 1.2% active;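 active = viability at or below a set limit, 4 SD under the median of all tested compounds, cut at about 3.7% in these data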;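 note: PTEN knockout HCT116 line with beta catenin targeted HCT116 as companion control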
sdo1 growth: sdo1-depleted yeast growth rescue; S. cerevisiae sdo1-depleted JHY4D growth rescue, OD600 30 h; stronger effect = higher value; pdr5 snq2 efflux-pump mutant strain; z-score at 10 µM; 140,000 tested, 0.21% active; AID 817;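 active = z-score above 3 at both the 24 hr and the 30 hr optical density reads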;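 note: z-score against mean and SD of all compound wells on the same plate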
bCat KO growth: beta-catenin-lacking colon tumor cell growth suppression | AID 818 | HCT116 beta-catenin knockout viability, CellTiter-Glo, 60 h; stronger effect = lower value | viability, % at 10 µM | 140,000 tested, 1.5% active;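 active = viability at or under a set limit, the compound median less 4 SD, cut at about 6% in these data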;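 note: 0% = Hyamine 1622 control at 20 µM and 100% = untreated cell control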
Yeast growth inh: reduces growth of yeast BB579 in restrictive medium | inhibition, % at 10 µM | S. cerevisiae BB579 growth, OD615, 48 h | 140,000 tested, 0.51% active;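 active = inhibition above a set limit, 3 SD over the mean compound inhibition, cut at about 44% in these data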
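Material: Saccharomyces cerevisiae DeaD strain BB579, replicative lifespan model yeast; buffer or medium: CSMM-D restrictive synthetic medium containing dextrose (glucose); compound: 10 µM single dose, DMSO 0.25%; timing: 48 h compound exposure at 30 °C after 4 h preincubation; signal: turbidity as optical density at 615 nm; benchmarks: positive control amphotericin B 10 µg/mL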
Numbers without * were called inactive; / = no result given; [ ] = another dose, or the depositor's remark. In the library only some 2.8% were active in any assay of this set; here they are far more common.

SMILES	Yeast life ext	PTEN del growth	sdo1 growth	bCat KO growth	Yeast growth inh
COC(=O)NCC12CC3CC(C1)CC(CNC(=O)OC)(C3)C2	37.2*	102.2	0.11	88.6	-37.6
COc1cccc(N(C(=O)Cn2nnc(-c3ccc(C)cc3)n2)C(C(=O)NC(C)(C)C)c2c[nH]c3ccccc23)c1 (stereo not drawn)	45.2*	76.0	0.49	73.8	-96.1
Oc1ccc2ccccc2c1/C=N/c1nc2c(s1)CCCC2	33.0*	89.4	-0.78	86.7	-21.3
CCC(C)C(=O)Nc1nc2c(s1)C(=O)CC(C)(C)C2 (stereo not drawn)	-6.8	96.4	-0.99	97.1	-24.9
COCCCNC(=O)c1cccn2c(=O)c3cc4ccccc4cc3nc12	-7.5	3.9	-0.88	4.3*	17.5
Cc1nc2c(F)c(F)c(C(F)(F)F)c(F)c2[nH]1	-15.7	57.7	-0.23	70.7	57.1*
CCOC(=S)SCC(=O)N1CCc2ccccc2C1C1C(=O)CC(C)(C)CC1=O (stereo not drawn)	36.7*	93.4	0.31	84.5	-27.7
O=[N+]([O-])/C=C/c1c(OCc2ccccc2)ccc2ccccc12	13.9	2.5*	-2.62	1.9*	-49.8
COC(=O)c1ccccc1NC(=O)C1CC(=O)N(C2CCCCC2)C1 (stereo not drawn)	4.7	87.7	-0.21	92.6	-17.8
CC(=O)NCC12CC3CC(C1)CC(C(=O)O)(C3)C2	-0.8	104.0	-0.17	98.0	-21.4
CC(C)(C)NC(=O)C(c1c[nH]c2ccccc12)N(C(=O)Cn1nnc(-c2ccc(Cl)cc2)n1)c1ccccc1F (stereo not drawn)	-2.8	54.0	-0.14	62.9	-41.5
Cc1ccc2c(C)nc(Nc3nc(CSc4nnnn4-c4ccccc4)cc(=O)[nH]3)nc2c1	-20.1	3.3*	-0.25	2.7*	-35.4
CC1CCC(C(C)C)C(OC(=O)CSc2nnc(N)s2)C1 (stereo not drawn)	3.9	80.4	-1.35	72.2	-28.9
CC(=O)c1ccc(N(C(=O)Cn2nnc(-c3ccccc3)n2)C(C(=O)NC2CCCCC2)c2ccccn2)cc1 (stereo not drawn)	2.4	56.8	-0.97	47.5	-37.7
COC(=O)CS(=O)(=O)c1nnc([C@H](Cc2ccccc2)NC(=O)OC(C)(C)C)o1	-7.7	90.8	-0.33	98.0	-47.4
CCN(CC)S(=O)(=O)c1ccc2c(c1)nc(CCC(=O)Nc1ccccc1Cc1ccccc1)n2CC	-12.0	79.3	-0.66	82.4	-38.8
COc1ccccc1NS(=O)(=O)c1cccc(NC(=O)Nc2cccc(Cl)c2)c1	2.4	6.0	-0.57	3.9*	-1.0
CCOc1ccc(/C=C/[N+](=O)[O-])c2ccccc12	-2.5	1.8*	-1.71	2.0*	56.5*
Cc1cc(C)cc(NC(=O)C(OC(=O)c2sccc2C)c2ccccc2)c1 (stereo not drawn)	3.8	79.1	-1.44	76.8	-16.6
Cc1cccc(OCCCCc2c(C)n[nH]c2C)c1C	-19.3	59.5	-2.09	45.0	69.1*
O=C(O)CSc1nc(-c2ccccc2)nc2c1oc1ccccc12	-8.9	106.5	0.61	95.1	-32.8
CN(C)CC(C)(C)CNS(=O)(=O)CC12CCC(CC1=O)C2(C)C (stereo not drawn)	-2.7	97.9	1.07	94.5	-8.0
CCc1cccc(C)c1NC(=S)NCc1cccn1C	4.9	87.9	-0.17	92.6	-16.6
Cc1cccc(C(=O)CC(=O)c2cc(Cl)ccc2O)c1	-6.5	10.1	-2.61	9.7	83.1*
COc1ccc(/C=C/C(=O)c2ccc(C)c([N+](=O)[O-])c2)cc1O	-5.8	1.4*	-1.31	1.2*	-7.3
SMILES	Yeast life ext	PTEN del growth	sdo1 growth	bCat KO growth	Yeast growth inh
CCOc1ccc(OCc2cccc(C(=O)Nc3ccc(CN4CCCCC4)cc3)c2)cc1	-6.5	1.9*	-0.36	1.5*	-34.6
COc1ccc(CC(=O)NNC(=O)c2cccs2)cc1	-0.6	104.1	0.45	109.8	-23.4
O=S(=O)(NCCc1ccncc1)c1ccc(S(=O)(=O)N2CCCCCC2)cc1	-4.9	104.5	-0.66	99.7	15.3
O=C(CCl)N(c1ccc(Cl)cc1)c1c[nH]c2ccccc12	-14.7	1.8*	-1.98	1.7*	-26.3
C/C(=N\NC(=O)c1c(Br)c(C)nn1C)c1ccc(NC(=O)C(C)Oc2ccc(Cl)cc2C)cc1 (stereo not drawn)	-9.3	1.4*	-0.63	0.9*	-9.4
CCCCCCc1cc2cc(C(=O)Nc3ccccc3)c(=O)oc2cc1O	-3.5	1.7*	-1.35	1.5*	4.3
COc1cccc(C2C3=C(CC(C)(C)CC3=O)OC(N)=C2[N+](=O)[O-])c1 (stereo not drawn)	-5.2	111.2	1.08	104.6	-27.5
Cc1ccc(N)c2c1OCCC2=O	-5.5	93.3	0.45	89.0	-42.4
CCc1cccc(C)c1NC(=S)NCc1ccc2[nH]c(C)cc2c1	-1.6	26.4	-0.74	23.9	53.7*
O=S(=O)(c1ccc(N2CCC(c3ccc(Cl)cc3)=N2)cc1)N(CCO)CCO	-1.1	80.2	-0.51	78.6	-18.3
COc1ccc(NC(C)=O)cc1NC(C)C(=O)Nc1cccc2ccccc12 (stereo not drawn)	-17.2	95.0	1.64	88.6	-36.8
O=C(O)c1ccc2c3c(ncnc13)-c1ccccc1C2=O	-10.1	14.6	0.06	33.1	96.1*
Nc1nc2ccccc2nc1N	-1.2	108.3	-0.18	97.0	-8.0
CC1(C)CC(=O)c2sc(NS(C)(=O)=O)nc2C1	96.9*	91.8	0.15	86.4	-6.8
O=C(N=Nc1c(O)n(Cc2ccccc2)c2ccccc12)c1cc2ccccc2cc1O	-4.2	1.5*	-1.62	1.7*	-46.5
Cc1cc(C)nc(NS(=O)(=O)c2ccc(NC(=O)CCN3C(=O)c4ccccc4C3=O)cc2)n1	37.9*	86.4	0.61	87.1	5.9
Cc1cccc(C(=O)NNC(=O)c2ccccc2)c1	-5.0	96.8	0.65	84.4	-42.1
Cc1ccc(N2C(=S)N=C(Nc3ccccc3C)C23CCOC(C)(C)C3)cc1 (stereo not drawn)	1.9	50.4	-1.56	52.7	-3.5
COc1ccc(S(=O)(=O)Nc2ccc(O)c3ccccc23)cc1	/	2.3*	-0.78	1.5*	-21.8
CC(C)(C)CC(=O)Nc1ccc(Nc2ccccc2)cc1	-23.3	105.1	0.86	97.6	-10.4
Cn1c(SCC(=O)N/N=C/c2ccc([N+](=O)[O-])s2)nnc1-c1ccccc1	-0.4	1.6*	-1.42	1.9*	28.9
CCC12CN(S(=O)(=O)c3ccc(C)cc3)CC(CC)(CN(S(=O)(=O)c3ccc(C)cc3)C1)C2=O	-2.9	84.7	-0.29	82.7	-49.4
COc1ccc2cc(C(C)c3nc4ccccc4c(=O)n3N)ccc2c1 (stereo not drawn)	30.9*	84.5	-1.42	77.7	-48.3
O=C(COC(=O)/C=C/c1cccc(F)c1)Nc1ccccc1-c1ccccc1	-2.3	84.3	0.14	78.8	-10.3
COc1ccc(-c2c(C#N)c(SCC(=O)c3cc4ccccc4oc3=O)nc(C)c2C(=O)Nc2ccccc2)cc1	6.7	3.9	0.11	3.2*	-31.1
SMILES	Yeast life ext	PTEN del growth	sdo1 growth	bCat KO growth	Yeast growth inh
Cc1ccc(C)c(-n2nnnc2Sc2nnnn2-c2ccccc2)c1	-8.4	1.8*	-1.05[12 µM]	2.0*	-12.9
CSc1nc2ccccc2cc1/C=C(\C#N)c1ccccc1	-5.7	22.6	0.47	22.4	-61.7
O=C(Nc1cc(Cl)ccc1O)c1snnc1-c1ccccc1	-5.0	17.1	-2.02	26.0	-15.3
COc1ccc(OCC(O)Cn2c(=N)n(Cc3ccccc3)c3ccccc32)cc1 (stereo not drawn)	2.5	1.4*	0.02	0.8*	-15.4
O=C(CCl)NC(=O)NC12CC3CC(CC(C3)C1)C2	35.0*	19.9	-0.96	16.9	15.2
COc1ccc(C(=O)/C=C/c2ccc(OC)c(CN3CCOCC3)c2)cc1	3.7	13.8	-0.21	12.1	6.1
